Results on 24 molecules are retold here after ChEMBL document CHEMBL4837242, “Discovery of Irbesartan Derivatives as BLT2 Agonists by Virtual Screening” (ACS Med Chem Lett, 2021).

The source made the active and inactive calls. The rule behind the calls is not given here.

Series [1] deals with T1, Type-1 angiotensin II receptor (Homo sapiens, UniProt P30556).
T1 sequence (P30556 whole entry): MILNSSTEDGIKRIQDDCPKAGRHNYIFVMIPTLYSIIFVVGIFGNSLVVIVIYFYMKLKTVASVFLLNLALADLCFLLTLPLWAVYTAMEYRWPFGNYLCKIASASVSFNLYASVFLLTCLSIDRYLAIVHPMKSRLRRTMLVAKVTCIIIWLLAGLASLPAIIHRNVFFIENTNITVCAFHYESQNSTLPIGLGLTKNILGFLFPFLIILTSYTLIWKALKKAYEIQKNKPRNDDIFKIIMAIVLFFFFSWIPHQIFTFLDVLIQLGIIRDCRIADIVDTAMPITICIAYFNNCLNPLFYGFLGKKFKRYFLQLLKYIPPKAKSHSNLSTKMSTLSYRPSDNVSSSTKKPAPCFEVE
Nature of the series: Antagonist activity at human AT1 overexpressed in CHO-K1 cells in presence of 10 nM [Val5-angiotensin II measured after 90 mins by HTRF based IP-one assay. Type of series: functional, cell-based. Summed up: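 IP-One assay in antagonist mode, [Val⁵]-angiotensin II held constant at 10 nM; IP-1 accumulation read out. IC₅₀ with SEM from at least two runs (n = 2).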
(In general: In TR-FRET formats the signal depends on donor and acceptor labels being close together.)

Series [2] addresses T2, Leukotriene B4 receptor 2 (Homo sapiens, UniProt Q9NPC1).
T2 sequence (Q9NPC1 whole entry): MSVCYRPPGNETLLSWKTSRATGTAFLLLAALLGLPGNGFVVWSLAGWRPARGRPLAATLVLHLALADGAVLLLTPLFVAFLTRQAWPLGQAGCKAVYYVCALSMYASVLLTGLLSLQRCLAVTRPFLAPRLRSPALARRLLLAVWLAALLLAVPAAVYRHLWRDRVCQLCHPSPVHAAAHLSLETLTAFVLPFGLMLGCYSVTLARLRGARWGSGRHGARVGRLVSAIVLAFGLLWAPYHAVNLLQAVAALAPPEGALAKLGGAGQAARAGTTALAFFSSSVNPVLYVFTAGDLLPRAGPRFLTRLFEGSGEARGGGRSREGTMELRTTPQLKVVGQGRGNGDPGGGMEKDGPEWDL
Nature of the series: Agonist activity at human BLT2 overexpressed in CHO-K1 cells assessed as accumulation of inositol monophosphate measured after 90 mins by HTRF assay. Format: functional, cell-based.

Series [3] concerns the target Leukotriene B4 receptor 1 (Homo sapiens) (UniProt Q15722). Nature of the series: Agonist activity at human BLT1 overexpressed in CHO-K1 cells assessed as accumulation of inositol monophosphate measured after 90 mins by HTRF assay. Format: functional, cell-based. The method, boiled down:
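IP-One accumulation assay run in agonist mode, read-out inositol monophosphate as a measure of Gq activation; LTB₄ as reference agonist and positive control. EC₅₀ determinations done at least twice (n = 2).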

A further series relates to HepG2. Nature of the series: (§1) Cytotoxicity against human HepG2 cells assessed as cell survival rate at 50 uM measured after 3 days by Celltiter-glo assay relative to control. Format: cell-based. Conditions: hepg2, 72 h, 50 µM. The method, boiled down: (§2)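 Hep-G2 cells exposed to 50 μM compound for 3 days; ATP content measured by CellTiter-Glo luminescence as an index of metabolic activity and survival; live rate expressed as percent of DMSO control.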
Background: ATP-based viability assays read luminescence as a measure of living cells.

Series [4] is described as follows: as §1. Format: cell-based. Conditions: HepG2 cells, read-out: Activity. Summed up:
as §2

For series [5], the system named is HCT-116. As to the kind of experiment: Induction of cell proliferation in human HCT-116 cells at 0.03 uM measured after 24 hrs by celltiter blue reagent based fluorescent assay. Type of series: functional. The method, boiled down:
(§3)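 HCT116 seeded at 5 × 10³ cells/well, grown 72 h, then treated 24 h with compound alone or with BLT2 antagonist Ly255283 (1 μM); CellTiterBlue added for the final 4 h, resorufin fluorescence read. Mean ± SEM, n = 3.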
For orientation: The colour change of resazurin is a common sign of viable cells or microbes.

Series [6] has as its system HCT-116. As to the kind of experiment: Induction of cell proliferation in human HCT-116 cells at 0.1 to 1 uM measured after 24 hrs by celltiter blue reagent based fluorescent assay. Type of series: functional. Summed up:
as §3

Sequence of Leukotriene B4 receptor 1 (Homo sapiens) (Q15722 whole entry): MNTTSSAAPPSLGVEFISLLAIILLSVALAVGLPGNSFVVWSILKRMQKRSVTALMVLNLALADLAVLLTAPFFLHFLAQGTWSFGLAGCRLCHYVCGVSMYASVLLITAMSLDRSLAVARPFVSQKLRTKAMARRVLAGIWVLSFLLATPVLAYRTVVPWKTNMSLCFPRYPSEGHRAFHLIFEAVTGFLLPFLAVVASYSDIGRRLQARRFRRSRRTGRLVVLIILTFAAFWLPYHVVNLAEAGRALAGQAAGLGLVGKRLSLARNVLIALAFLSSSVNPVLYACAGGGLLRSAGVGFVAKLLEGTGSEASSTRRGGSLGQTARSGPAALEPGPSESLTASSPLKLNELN

`CCCCC1=NC2(CCCC2)C(=O)N1Cc1ccc(-c2ccccc2C(=O)O)cc1`: the half-maximal inhibitory concentration (IC50) (in general, the concentration that gives 50% inhibition) in series [1] (read-out: IC50) was 190 nM.

Consider `CCCCC1NC(=O)C2(CCCC2)N1Cc1ccc(-c2ccccc2C(=O)O)cc1` (stereo not given), for which, in series [2] (read-out: EC50), the EC50 (usually the midpoint of the concentration-response curve) worked out at 24200 nM. Besides, the IC50 in series [1] (read-out: IC50) came out at 7750 nM. Also, the result in series [3] was inactive. In the series with HepG2, the Activity result is “Non-Toxic”.

Take `O=C(O)c1ccccc1-c1ccc(CN2C(=O)C3(CCCC3)N=C2Cc2ccccc2)cc1`: the IC50 in series [1] (read-out: IC50) is 8650 nM. Also, in series [4], the viability at 72 h, 50 µM was found to be 79%.

For the molecule `CC(C(=O)O)c1ccc2c(c1)CC(=O)c1ccccc1S2` (stereo not given) [ZALTOPROFEN], the EC50 result in series [2] (cho-k1) is reported as “Not Active”.

`C[C@H](CCC(=O)O)[C@H]1CC[C@H]2[C@@H]3[C@H](O)C[C@@H]4C[C@H](O)CC[C@]4(C)[C@H]3CC[C@]12C` [CHENODIOL]: in series [2] (cho-k1), the EC50 entry was “Not Active”.

Consider `O=C(O)c1ccccc1-c1ccc(CN2C(=O)C3(CCCC3)N=C2CCc2ccccc2)cc1`, for which, in series [2] (cho-k1), the EC50 result was “Not Active”. For the same molecule, in series [1] (cho-k1), the IC50 result was “Not Active”. For the same molecule, the result in series [3] was inactive. Besides, the Activity entry in the series on HepG2 is listed as “Non-Toxic”.

In the case of `CCCCC1=NC2(CCCC2)C(=O)N1Cc1ccc(-c2ccccc2-c2nnn[nH]2)cc1` [IRBESARTAN], the EC50 in series [2] (read-out: EC50) is 410 nM. Besides, the outcome in series [3] was inactive. The molecule further yielded an Activity in the series with HCT-116 [5] of 88%.

`CSc1ccc(C(=O)/C=C/c2cc(C)c(OC(C)(C)C(=O)O)c(C)c2)cc1` [ELAFIBRANOR]: the EC50 result in series [2] (cho-k1) is “Not Active”.

As for `CCOc1nc2cccc(C(=O)O)c2n1Cc1ccc(-c2ccccc2-c2nnn[nH]2)cc1`, the EC50 in series [2] (read-out: EC50) worked out at 15000 nM.

Consider `CCOc1nc2cccc(C(=O)O)c2n1Cc1ccc(-c2ccccc2-c2noc(=O)[nH]2)cc1` [AZILSARTAN], for which the EC50 entry in series [2] (cho-k1) was “Not Active”.

On to `CCCCC1NC(C)(C)C(=O)N1Cc1ccc(-c2ccccc2-c2nnn[nH]2)cc1` (stereo not given), for which, in series [1] (read-out: IC50), the IC50 came to 390 nM. Further, in series [4], the viability at 72 h, 50 µM is 77%.

In the case of `CCCC[C@@H]1N(Cc2ccc(-c3ccccc3-c3nnn[nH]3)cc2)C(=O)[C@@H]2CCCN12`, the EC50 result in series [2] (cho-k1) was “Not Active”. Also, the IC50 in series [1] (read-out: IC50) is 1010 nM. For the same molecule, the result in series [3] was inactive. The viability at 72 h, 50 µM in series [4] was determined as 89%.

For the molecule `CCCC[C@H]1N(Cc2ccc(-c3ccccc3-c3nnn[nH]3)cc2)C(=O)[C@H]2CCCN21`, in series [2] (read-out: EC50), the EC50 came to 7500 nM. Further, the IC50 in series [1] (read-out: IC50) worked out at 10000 nM. The result in series [3] was inactive. Moreover, the viability at 72 h, 50 µM in series [4] came out at 88%.

Regarding `CCCCC1=NC(C)(C)C(=O)N1Cc1ccc(-c2ccccc2-c2nnn[nH]2)cc1`, the EC50 in series [2] (read-out: EC50) came to 8140 nM. Besides, in series [1] (read-out: IC50), the IC50 came to 32 nM. In addition, the result in series [3] was inactive. In addition, the viability at 72 h, 50 µM in series [4] was 56%.

In the case of `CCCCC1(C2CCCC2)Cc2cc(OCCCC(=O)O)c(Cl)c(Cl)c2C1=O` (stereo not given), the concentration giving a half-maximal response (EC50) entry in series [2] (cho-k1) is given as “Not Active”.

Take `CCCCC(=O)N(Cc1ccc(-c2ccccc2-c2nnn[nH]2)cc1)[C@H](C(=O)O)C(C)C`: the EC50 in series [2] (read-out: EC50) amounted to 16000 nM.

For `O=C(O)COc1ccc(C(=O)c2cccs2)c(Cl)c1Cl`, in series [2] (cho-k1), the EC50 entry is “Not Active”.

Consider `CCCCC1=NC(C)(C(C)C)C(=O)N1Cc1ccc(-c2ccccc2-c2nnn[nH]2)cc1` (stereo not given), for which the EC50 in series [2] (read-out: EC50) stood at 67.6 nM. Besides, the IC50 in series [1] (read-out: IC50) was found to be 15 nM. Also, in series [3], the result was inactive. Further, the Activity result in the series on HepG2 is “Non-Toxic”. In the series on HCT-116 [5], the result was Active.

For the molecule `O=C(O)Cn1c2c(c3cc(F)ccc31)CN(C(=O)c1cccc3ccccc13)CC2` [SETIPIPRANT], the EC50 entry in series [2] (cho-k1) is given as “Not Active”.

`CCCCC1=NC2(CCCCC2)C(=O)N1Cc1ccc(-c2ccccc2C(=O)O)cc1`: the EC50 in series [2] (read-out: EC50) amounted to 860 nM. Moreover, in series [1] (read-out: IC50), the IC50 was 155 nM. The outcome in series [3] was inactive.

`CCCCC1=NC(C)(c2ccccc2)C(=O)N1Cc1ccc(-c2ccccc2-c2nnn[nH]2)cc1` (stereo not given): the EC50 in series [2] (read-out: EC50) was 550 nM. Moreover, in series [1] (read-out: IC50), the IC50 turned out to be 25 nM. Moreover, the result in series [3] was inactive. Further, the viability at 72 h, 50 µM in series [4] amounted to 56%.

Consider `CCc1cc(C(C)=O)c(O)cc1OCCCCCC(C)(C)c1nn[nH]n1`, for which the result in the series with HCT-116 [6] was inactive.

In the case of `CCCCC(=O)N(Cc1ccc(-c2ccccc2C(=O)O)cc1)c1ccccc1`, the outcome with HCT-116 [5] was Active.

Turning to `O=C(O)c1ccccc1-c1ccc(CN2C(=O)C3(CCCC3)N=C2c2ccccc2)cc1`, in series [2] (cho-k1), the EC50 entry is reported as “Not Active”. In series [1] (read-out: IC50), the IC50 is > 10000 nM. Further, in series [3], the result was inactive. Further, the Activity entry in the series with HepG2 is reported as “Non-Toxic”.
